Reference: ChEMBL document CHEMBL5303300, “EUbOPEN Chemogenomics Library - Multiplex” (2023)
Where “and” joins values, the source holds several entries; their conditions need not be identical. Equal entries are not always repeated.

Test system: Fibroblast
Assay: Multiplex assay against human fibroblast
Type: toxicity, cell-based
Details: number of replicates 2
Method in brief: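 Live cells were stained at seeding with Hoechst33342, BioTracker Green Microtubule Cytoskeleton Dye, MitoTracker Red and Annexin V Alexa Fluor 680. Following compound addition, they were imaged on a CQ1 microscope at 37°C and 5% CO2 and gated by CellPathfinder machine learning into Hoechst high-intensity objects or normal cells, with normal cells split into healthy, pyknosed or fragmented nuclei and pyknosed cells into mitotic or apoptotic. Tubulin, mitochondrial-mass and membrane-permeability phenotypes are per cents of healthy-nucleus cells.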

[1] = 12 h, 1 µM, compound concentration 1 uM
[2] = 12 h, 10 µM, compound concentration 10 uM
[3] = 24 h, 1 µM, compound concentration 1 uM
[4] = 24 h, 10 µM, compound concentration 10 uM
[5] = 48 h, 1 µM, compound concentration 1 uM
[6] = 48 h, 10 µM, compound concentration 10 uM

Q: With `OC(c1ccc(-c2ccc(CN3CCN(Cc4ccncc4)CC3)cc2)c(F)c1)(C(F)(F)F)C(F)(F)F` as the molecule, how does the “Population Apoptotic (%)” value [1] read?
A: 54% and 23%

Q: What about the “Population Fragmented Nuclei (%)” value [1] of the same molecule?
A: 5% and 6%

Q: And the “Population Healthy Nuclei (%)” value [1]?
A: 43% and 70%

Q: And the “Population Hoechst High Intensity Objects (%)” value [1]?
A: 0%

Q: And the “Population Membrane Permeable-Phenotype (%)” value [1]?
A: 8% and 3%

Q: And the “Population Mitochondria Different-Phenotype (%)” value [1]?
A: 0% and 1%

Q: What about the “Population Mitotic Cells (%)” value [1] of the same molecule?
A: 45% and 76%

Q: What about the “Population Normal (%)” value [1] of the same molecule?
A: 100%

Q: And the “Population Pyknosed Nuclei (%)” value [1]?
A: 50% and 23%

Q: And the “Population Tubulin-Different-Phenotype (%)” value [1]?
A: 6% and 8%

Q: What about the “Total Cell Count” value [1] of the same molecule?
A: 108 and 164

Q: And the “Population Apoptotic (%)” value [2]?
A: 31% and 45%

Q: And the “Population Fragmented Nuclei (%)” value [2]?
A: 10% and 16%

Q: And the “Population Healthy Nuclei (%)” value [2]?
A: 70% and 63%

Q: And the “Population Hoechst High Intensity Objects (%)” value [2]?
A: 0%

Q: What about the “Population Membrane Permeable-Phenotype (%)” value [2] of the same molecule?
A: 6% and 8%

Q: And the “Population Mitochondria Different-Phenotype (%)” value [2]?
A: 0% and 3%

Q: And the “Population Mitotic Cells (%)” value [2]?
A: 68% and 55%

Q: What about the “Population Normal (%)” value [2] of the same molecule?
A: 100% and 99%

Q: And the “Population Pyknosed Nuclei (%)” value [2]?
A: 18% and 19%

Q: What about the “Population Tubulin-Different-Phenotype (%)” value [2] of the same molecule?
A: 24% and 25%

Q: What about the “Total Cell Count” value [2] of the same molecule?
A: 156 and 204

Q: What about the “Population Apoptotic (%)” value [3] of the same molecule?
A: 61% and 55%

Q: And the “Population Fragmented Nuclei (%)” value [3]?
A: 6% and 10%

Q: And the “Population Healthy Nuclei (%)” value [3]?
A: 45% and 65%

Q: And the “Population Hoechst High Intensity Objects (%)” value [3]?
A: 0%

Q: And the “Population Membrane Permeable-Phenotype (%)” value [3]?
A: 12% and 7%

Q: What about the “Population Mitochondria Different-Phenotype (%)” value [3] of the same molecule?
A: 2% and 3%

Q: What about the “Population Mitotic Cells (%)” value [3] of the same molecule?
A: 38% and 44%

Q: And the “Population Normal (%)” value [3]?
A: 100%

Q: What about the “Population Pyknosed Nuclei (%)” value [3] of the same molecule?
A: 47% and 23%

Q: What about the “Population Tubulin-Different-Phenotype (%)” value [3] of the same molecule?
A: 16% and 15%

Q: And the “Total Cell Count” value [3]?
A: 109 and 151

Q: And the “Population Apoptotic (%)” value [4]?
A: 44% and 45%

Q: And the “Population Fragmented Nuclei (%)” value [4]?
A: 7% and 13%

Q: And the “Population Healthy Nuclei (%)” value [4]?
A: 74% and 61%

Q: And the “Population Hoechst High Intensity Objects (%)” value [4]?
A: 0%

Q: And the “Population Membrane Permeable-Phenotype (%)” value [4]?
A: 3% and 7%

Q: What about the “Population Mitochondria Different-Phenotype (%)” value [4] of the same molecule?
A: 1% and 3%

Q: And the “Population Mitotic Cells (%)” value [4]?
A: 56% and 54%

Q: And the “Population Normal (%)” value [4]?
A: 99% and 100%

Q: What about the “Population Pyknosed Nuclei (%)” value [4] of the same molecule?
A: 17% and 24%

Q: And the “Population Tubulin-Different-Phenotype (%)” value [4]?
A: 16% and 23%

Q: What about the “Total Cell Count” value [4] of the same molecule?
A: 144 and 197

Q: And the “Population Apoptotic (%)” value [5]?
A: 74% and 80%

Q: What about the “Population Fragmented Nuclei (%)” value [5] of the same molecule?
A: 16% and 17%

Q: And the “Population Healthy Nuclei (%)” value [5]?
A: 53% and 61%

Q: What about the “Population Hoechst High Intensity Objects (%)” value [5] of the same molecule?
A: 0%

Q: What about the “Population Membrane Permeable-Phenotype (%)” value [5] of the same molecule?
A: 11% and 5%

Q: And the “Population Mitochondria Different-Phenotype (%)” value [5]?
A: 0%

Q: And the “Population Mitotic Cells (%)” value [5]?
A: 25% and 19%

Q: And the “Population Normal (%)” value [5]?
A: 100%

Q: And the “Population Pyknosed Nuclei (%)” value [5]?
A: 29% and 21%

Q: What about the “Population Tubulin-Different-Phenotype (%)” value [5] of the same molecule?
A: 11% and 12%

Q: What about the “Total Cell Count” value [5] of the same molecule?
A: 118 and 167

Q: What about the “Population Apoptotic (%)” value [6] of the same molecule?
A: 73% and 77%

Q: And the “Population Fragmented Nuclei (%)” value [6]?
A: 14% and 16%

Q: What about the “Population Healthy Nuclei (%)” value [6] of the same molecule?
A: 73% and 71%

Q: And the “Population Hoechst High Intensity Objects (%)” value [6]?
A: 0%

Q: What about the “Population Membrane Permeable-Phenotype (%)” value [6] of the same molecule?
A: 6% and 4%

Q: What about the “Population Mitochondria Different-Phenotype (%)” value [6] of the same molecule?
A: 0% and 2%

Q: And the “Population Mitotic Cells (%)” value [6]?
A: 26% and 22%

Q: And the “Population Normal (%)” value [6]?
A: 100%

Q: And the “Population Pyknosed Nuclei (%)” value [6]?
A: 11% and 12%

Q: What about the “Population Tubulin-Different-Phenotype (%)” value [6] of the same molecule?
A: 16% and 12%

Q: What about the “Total Cell Count” value [6] of the same molecule?
A: 162 and 183

Q: Which “Population Apoptotic (%)” value [1] does the source give for `Cn1cc(-n2cnc3c(NCc4nc5cc(Cl)c(Cl)cc5[nH]4)nc(N4CCOCC4)nc32)cn1` here?
A: 39% and 65%

Q: What about the “Population Healthy Nuclei (%)” value [1] of the same molecule?
A: 79% and 57%

Q: What about the “Population Hoechst High Intensity Objects (%)” value [1] of the same molecule?
A: 0% and 3%

Q: What about the “Population Membrane Permeable-Phenotype (%)” value [1] of the same molecule?
A: 7%

Q: What about the “Population Mitochondria Different-Phenotype (%)” value [1] of the same molecule?
A: 2% and 3%

Q: And the “Population Mitotic Cells (%)” value [1]?
A: 60% and 34%

Q: What about the “Population Normal (%)” value [1] of the same molecule?
A: 100% and 96%

Q: What about the “Population Pyknosed Nuclei (%)” value [1] of the same molecule?
A: 15% and 19%

Q: And the “Population Tubulin-Different-Phenotype (%)” value [1]?
A: 29% and 27%

Q: And the “Total Cell Count” value [1]?
A: 211 and 225

Q: What about the “Population Apoptotic (%)” value [2] of the same molecule?
A: 55% and 51%

Q: And the “Population Fragmented Nuclei (%)” value [2]?
A: 10% and 19%

Q: And the “Population Healthy Nuclei (%)” value [2]?
A: 59% and 60%

Q: What about the “Population Hoechst High Intensity Objects (%)” value [2] of the same molecule?
A: 0%

Q: What about the “Population Membrane Permeable-Phenotype (%)” value [2] of the same molecule?
A: 25% and 27%

Q: What about the “Population Mitochondria Different-Phenotype (%)” value [2] of the same molecule?
A: 3% and 5%

Q: What about the “Population Mitotic Cells (%)” value [2] of the same molecule?
A: 44% and 48%

Q: And the “Population Normal (%)” value [2]?
A: 100%

Q: And the “Population Pyknosed Nuclei (%)” value [2]?
A: 30% and 20%

Q: And the “Population Tubulin-Different-Phenotype (%)” value [2]?
A: 74% and 81%

Q: What about the “Total Cell Count” value [2] of the same molecule?
A: 147 and 142

Q: And the “Population Apoptotic (%)” value [3]?
A: 89% and 85%

Q: What about the “Population Fragmented Nuclei (%)” value [3] of the same molecule?
A: 27% and 14%

Q: What about the “Population Healthy Nuclei (%)” value [3] of the same molecule?
A: 32% and 46%

Q: And the “Population Hoechst High Intensity Objects (%)” value [3]?
A: 6% and 1%

Q: What about the “Population Membrane Permeable-Phenotype (%)” value [3] of the same molecule?
A: 12%

Q: And the “Population Mitochondria Different-Phenotype (%)” value [3]?
A: 2% and 1%

Q: What about the “Population Mitotic Cells (%)” value [3] of the same molecule?
A: 10% and 14%

Q: And the “Population Normal (%)” value [3]?
A: 93% and 98%

Q: What about the “Population Pyknosed Nuclei (%)” value [3] of the same molecule?
A: 40% and 38%

Q: And the “Population Tubulin-Different-Phenotype (%)” value [3]?
A: 28% and 53%

Q: And the “Total Cell Count” value [3]?
A: 229 and 205

Q: What about the “Population Apoptotic (%)” value [4] of the same molecule?
A: 63% and 65%

Q: And the “Population Fragmented Nuclei (%)” value [4]?
A: 10% and 19%

Q: And the “Population Healthy Nuclei (%)” value [4]?
A: 62% and 59%

Q: What about the “Population Hoechst High Intensity Objects (%)” value [4] of the same molecule?
A: 0%

Q: What about the “Population Membrane Permeable-Phenotype (%)” value [4] of the same molecule?
A: 14%

Q: What about the “Population Mitochondria Different-Phenotype (%)” value [4] of the same molecule?
A: 6% and 13%

Q: What about the “Population Mitotic Cells (%)” value [4] of the same molecule?
A: 36% and 34%

Q: What about the “Population Normal (%)” value [4] of the same molecule?
A: 99%

Q: What about the “Population Pyknosed Nuclei (%)” value [4] of the same molecule?
A: 27% and 21%

Q: What about the “Population Tubulin-Different-Phenotype (%)” value [4] of the same molecule?
A: 79% and 85%

Q: What about the “Total Cell Count” value [4] of the same molecule?
A: 149 and 148

Q: What about the “Population Apoptotic (%)” value [5] of the same molecule?
A: 93% and 94%

Q: What about the “Population Fragmented Nuclei (%)” value [5] of the same molecule?
A: 27% and 13%

Q: What about the “Population Healthy Nuclei (%)” value [5] of the same molecule?
A: 12% and 16%

Q: And the “Population Hoechst High Intensity Objects (%)” value [5]?
A: 5% and 0%

Q: And the “Population Membrane Permeable-Phenotype (%)” value [5]?
A: 12% and 29%

Q: And the “Population Mitochondria Different-Phenotype (%)” value [5]?
A: 4% and 3%

Q: And the “Population Mitotic Cells (%)” value [5]?
A: 6% and 5%

Q: What about the “Population Normal (%)” value [5] of the same molecule?
A: 94% and 99%

Q: And the “Population Pyknosed Nuclei (%)” value [5]?
A: 60% and 69%

Q: And the “Population Tubulin-Different-Phenotype (%)” value [5]?
A: 36% and 61%

Q: What about the “Total Cell Count” value [5] of the same molecule?
A: 218 and 190

Q: And the “Population Apoptotic (%)” value [6]?
A: 81% and 87%

Q: What about the “Population Fragmented Nuclei (%)” value [6] of the same molecule?
A: 15% and 19%

Q: What about the “Population Healthy Nuclei (%)” value [6] of the same molecule?
A: 35% and 38%

Q: And the “Population Hoechst High Intensity Objects (%)” value [6]?
A: 1% and 0%

Q: What about the “Population Membrane Permeable-Phenotype (%)” value [6] of the same molecule?
A: 20% and 11%

Q: And the “Population Mitochondria Different-Phenotype (%)” value [6]?
A: 22% and 19%

Q: And the “Population Mitotic Cells (%)” value [6]?
A: 18% and 12%

Q: What about the “Population Normal (%)” value [6] of the same molecule?
A: 98% and 100%

Q: What about the “Population Pyknosed Nuclei (%)” value [6] of the same molecule?
A: 49% and 41%

Q: And the “Population Tubulin-Different-Phenotype (%)” value [6]?
A: 74% and 78%

Q: What about the “Total Cell Count” value [6] of the same molecule?
A: 154 and 134
